Results published in ChEMBL document CHEMBL3526063, “Metabolism and pharmacokinetics of JM6 in mice: JM6 is not a prodrug for Ro-61-8048” (Drug Metab Dispos, 2012).

What was measured:
MDR1 [1] = assay: Apparent permeability from apical to basolateral side in MDCK2-MDR1 cells at 10 uM after 1 hr by LC-MS/MS analysis; type: ADME, cell-based, Canis lupus familiaris, MDCK-II; settings: dog, MDCK-MDR1
Summary of the method: (§1)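 MDCKII wild-type or MDR1 monolayers were grown 3 days on Transwells after seeding at 2×10^5 cells/well. Compound at 10 µM in HBSS with 25 mM HEPES, pH 7.4, was added apically or basolaterally in duplicate, with Lucifer Yellow as an integrity marker (wells above 100 nm/s rejected).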

[2] = molecular target: Kynurenine 3-monooxygenase (Rattus norvegicus, UniProt O88867); assay: Inhibition of Wistar rat KMO assessed as 3-hydroxykynurenine formation preincubated for 5 mins using 100 uM kynurenine as substrate by LC-MS/MS analysis
Summary of the method: (§2)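 Liver mitochondrial KMO preparation (mouse C57 BL/6J, rat Wistar, human) at 0.3 mg protein/mL in 100 mM potassium phosphate pH 7.4 with 200 µM NADPH, 0.4 U/mL G6PDH, 3 mM glucose 6-phosphate. Compound pre-incubated 5 min at 25°C, then 100 µM kynurenine added; 40 min (rodent) or 60 min (human). Stopped with TCA; 3-hydroxykynurenine by LC-MS/MS. IC50 from 8-point 3-fold dilutions (top 3 or 30 µM), triplicates, n≥2 runs.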

[3] = molecular target: Kynurenine 3-monooxygenase (Homo sapiens, UniProt O15229); assay: Inhibition of human KMO assessed as 3-hydroxykynurenine formation preincubated for 5 mins using 100 uM kynurenine as substrate by LC-MS/MS analysis; summary of the method: as §2
[4] = AUClast in C57BL/6N mouse treated with JM6 (containing <0.4% Ro-61-8048) at 50 mg/kg, po and Ro-61-8048 at 0.05 mg/kg, po drugs administered via gavage by LC-MS/MS analysis; type: ADME, organism-based; parameters: dose 50 mg/kg, time 0 - last, route oral; settings: plasma
Summary of the method: (§3)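 Male C57BL/6N mice were dosed by oral gavage at 10 mL/kg with a fine suspension in 10% hydroxypropyl-β-cyclodextrin in 50 mM phosphate buffer, pH 7. Plasma was taken at non-serial time points (n=3 per time point), extracted with 0.1% formic acid in acetonitrile containing diclofenac as internal standard, and quantified by UPLC-MS/MS. Composite non-compartmental parameters came from mean concentrations; AUClast by linear trapezoid, kel from at least three terminal points.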

MDR1 [5] = assay: Apparent permeability from basolateral to apical side in MDCK2-MDR1 cells at 10 uM after 1 hr by LC-MS/MS analysis; type: ADME, cell-based, Canis lupus familiaris, MDCK-II; settings: dog, MDCK-MDR1; summary of the method: as §1
[6] = Oral bioavailability in C57BL/6N mouse treated with JM6 (containing <0.4% Ro-61-8048) at 10 mg/kg and Ro-61-8048 at 0.05 mg/kg drugs administered via gavage by LC-MS/MS analysis; type: ADME, organism-based; settings: in vivo
Summary of the method: (§4)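 Male C57BL/6N mice dosed by oral gavage (10 mL/kg) as fine suspensions in 10% hydroxypropyl-β-cyclodextrin in 50 mM phosphate buffer pH 7; dose formulations verified by LC-MS/MS. Plasma analysed by LC-MS/MS; composite non-compartmental parameters from mean concentrations (n=3 per time point), C0 set to zero. %F = dose-normalised po AUCinf over dose-normalised iv AUCinf, only within linear range.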

[7] = Tmax in C57BL/6N mouse treated with JM6 (containing <0.4% Ro-61-8048) at 25 mg/kg, po and Ro-61-8048 at 0.05 mg/kg, po drugs administered via gavage by LC-MS/MS analysis; type: ADME, organism-based; settings: in vivo; summary of the method: as §4
[8] = AUClast in C57BL/6N mouse treated with JM6 (containing <0.4% Ro-61-8048) at 25 mg/kg, po and Ro-61-8048 at 0.05 mg/kg, po drugs administered via gavage by LC-MS/MS analysis; type: ADME, organism-based; parameters: dose 25 mg/kg, route oral, time 0 - last; settings: plasma; summary of the method: as §3
[9] = Cmax in C57BL/6N mouse treated with JM6 (containing <0.4% Ro-61-8048) at 10 mg/kg, po and Ro-61-8048 at 0.05 mg/kg, po drugs administered via gavage by LC-MS/MS analysis; type: ADME, organism-based; parameters: dose 10 mg/kg, route oral; settings: in vivo; summary of the method: as §3
[10] = Metabolic stability in human plasma assessed as half life at 5 uM after 10 to 1440 mins by LC-MS/MS analysis; type: ADME, cell-free
[11] = Metabolic stability in rat plasma assessed as half life at 5 uM after 10 to 1440 mins by LC-MS/MS analysis; type: ADME, cell-free
Mus musculus [12] = assay: Dose normalised AUC in C57BL/6N mouse treated with JM6 (containing <0.4% Ro-61-8048) at 10 mg/kg, po and Ro-61-8048 at 0.05 mg/kg, po drugs administered via gavage by LC-MS/MS analysis; type: ADME, organism-based; settings: in vivo; summary of the method: as §3
Mus musculus [13] = assay: Dose normalised AUC in C57BL/6N mouse treated with JM6 (containing <0.4% Ro-61-8048) at 50 mg/kg, po and Ro-61-8048 at 0.05 mg/kg, po drugs administered via gavage by LC-MS/MS analysis; type: ADME, organism-based; settings: in vivo; summary of the method: as §3
[14] = Half life in C57BL/6N mouse treated with JM6 (containing <0.4% Ro-61-8048) at 25 mg/kg, po and Ro-61-8048 at 0.05 mg/kg, po drugs administered via gavage by LC-MS/MS analysis; type: ADME, organism-based; settings: in vivo; summary of the method: as §3
[15] = molecular target: Kynurenine 3-monooxygenase (Mus musculus, UniProt Q91WN4); assay: Inhibition of C57BL/6J mouse KMO assessed as 3-hydroxykynurenine formation preincubated for 5 mins using 100 uM kynurenine as substrate by LC-MS/MS analysis; summary of the method: as §2
[16] = Metabolic stability in human liver microsomes assessed as half life at 5 uM after 5 to 40 mins by LC-MS/MS analysis; type: ADME
[17] = Apparent permeability from apical to basolateral side in MDCK2 cells at 10 uM after 1 hr by LC-MS/MS analysis; type: ADME, cell-based, Canis lupus familiaris, MDCK-II; settings: dog; summary of the method: as §1
[18] = Cmax in C57BL/6N mouse treated with JM6 (containing <0.4% Ro-61-8048) at 9 mg/kg, po and Ro-61-8048 at 1 mg/kg, po drugs administered via gavage by LC-MS/MS analysis; type: ADME, organism-based; parameters: dose 9 mg/kg, route oral; settings: in vivo; summary of the method: as §3
[19] = Metabolic stability in mouse plasma assessed as half life at 5 uM after 10 to 1440 mins by LC-MS/MS analysis; type: ADME, cell-free
[20] = Efflux ratio of permeability from basolateral to apical side over apical to basolateral side in MDCK2 cells at 10 uM after 1 hr by LC-MS/MS analysis; type: ADME, cell-based, Canis lupus familiaris, MDCK-II; settings: dog
Summary of the method: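 MDCKII wild-type and MDR1 cells grown on Transwells 3 days at 2×10^5 cells/well. Compound 10 μM in HBSS with 25 mM HEPES pH 7.4, added apical or basolateral in duplicate, 1 h at 37 °C. Lucifer Yellow monitored monolayer integrity; wells above 100 nm/s rejected. Both chambers sampled, LC-MS/MS; Papp A>B and B>A, ratio B>A:A>B.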

Mus musculus [21] = assay: Dose normalised Cmax in C57BL/6N mouse treated with JM6 (containing <0.4% Ro-61-8048) at 10 mg/kg, po and Ro-61-8048 at 0.05 mg/kg, po drugs administered via gavage by LC-MS/MS analysis; type: ADME, organism-based; settings: in vivo; summary of the method: as §3

Sequence of Kynurenine 3-monooxygenase (Homo sapiens, UniProt O15229) (O15229 whole entry): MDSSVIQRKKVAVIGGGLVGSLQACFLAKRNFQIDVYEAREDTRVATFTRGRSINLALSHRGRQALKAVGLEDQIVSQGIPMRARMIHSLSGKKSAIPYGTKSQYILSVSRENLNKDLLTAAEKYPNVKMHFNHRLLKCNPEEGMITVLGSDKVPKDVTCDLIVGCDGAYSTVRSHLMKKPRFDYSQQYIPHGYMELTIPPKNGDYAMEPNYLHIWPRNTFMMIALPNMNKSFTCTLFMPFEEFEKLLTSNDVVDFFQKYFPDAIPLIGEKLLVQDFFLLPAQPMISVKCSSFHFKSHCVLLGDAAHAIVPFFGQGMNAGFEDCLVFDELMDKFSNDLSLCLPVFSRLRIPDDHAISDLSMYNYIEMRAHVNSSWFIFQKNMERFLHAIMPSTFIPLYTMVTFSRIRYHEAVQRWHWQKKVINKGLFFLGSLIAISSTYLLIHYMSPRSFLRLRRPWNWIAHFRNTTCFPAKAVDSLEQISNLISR
Sequence of Kynurenine 3-monooxygenase (Rattus norvegicus, UniProt O88867) (O88867 whole entry): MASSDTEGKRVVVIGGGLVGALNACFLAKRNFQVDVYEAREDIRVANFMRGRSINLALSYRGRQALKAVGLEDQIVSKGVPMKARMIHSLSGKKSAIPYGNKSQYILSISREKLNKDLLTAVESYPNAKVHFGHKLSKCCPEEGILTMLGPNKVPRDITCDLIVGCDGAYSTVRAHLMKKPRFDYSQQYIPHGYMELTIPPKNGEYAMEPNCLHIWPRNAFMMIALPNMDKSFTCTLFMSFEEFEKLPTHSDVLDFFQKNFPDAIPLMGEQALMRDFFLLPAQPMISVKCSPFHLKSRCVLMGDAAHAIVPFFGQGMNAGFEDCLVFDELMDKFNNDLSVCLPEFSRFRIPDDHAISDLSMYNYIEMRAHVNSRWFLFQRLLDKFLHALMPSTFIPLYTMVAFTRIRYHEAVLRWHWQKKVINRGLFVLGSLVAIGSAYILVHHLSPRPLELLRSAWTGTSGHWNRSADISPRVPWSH
Sequence of Kynurenine 3-monooxygenase (Mus musculus, UniProt Q91WN4) (Q91WN4 whole entry): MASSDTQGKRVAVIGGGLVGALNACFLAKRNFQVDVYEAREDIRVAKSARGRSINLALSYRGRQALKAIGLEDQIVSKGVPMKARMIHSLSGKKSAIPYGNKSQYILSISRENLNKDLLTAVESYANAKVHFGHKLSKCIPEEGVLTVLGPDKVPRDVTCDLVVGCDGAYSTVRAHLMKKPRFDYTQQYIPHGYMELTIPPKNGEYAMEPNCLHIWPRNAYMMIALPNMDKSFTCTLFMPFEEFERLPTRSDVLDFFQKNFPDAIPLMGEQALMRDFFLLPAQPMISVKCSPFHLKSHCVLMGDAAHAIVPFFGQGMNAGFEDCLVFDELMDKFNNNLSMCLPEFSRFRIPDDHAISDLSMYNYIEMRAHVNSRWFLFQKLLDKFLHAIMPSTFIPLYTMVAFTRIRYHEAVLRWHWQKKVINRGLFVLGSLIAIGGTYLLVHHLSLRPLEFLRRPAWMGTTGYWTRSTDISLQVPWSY

Structure (SMILES): COc1ccc(S(=O)(=O)Nc2nc(-c3cccc([N+](=O)[O-])c3)cs2)cc1OC
- Papp A→B at 1 h, 10 µM (MDR1 [1]): 10 ×10⁻⁶ cm/s
- IC50 [2]: 0.022 µM
- IC50 [3]: 0.17 µM
- AUC(0-t) [4]: 7.9 µM·h
- Papp B→A at 1 h, 10 µM (MDR1 [5]): 33 ×10⁻⁶ cm/s
- bioavailability [6]: 80%
- Tmax [7]: 2 h
- AUC(0-t) [8]: 8.4 µM·h
- Cmax [9]: 530 nM
- half-life at 5 µM [10]: > 24 h
- half-life at 5 µM [11]: > 24 h
- AUC/dose (Mus musculus [12]): 100000 nM·kg·h/mg
- AUC/dose (Mus musculus [13]): 160000 nM·kg·h/mg
- half-life [14]: 5.2 h
- IC50 [15]: 0.09 µM
- half-life at 5 µM [16]: 0.2 h
- Papp A→B at 1 h, 10 µM ([17]; MDCK): 17 ×10⁻⁶ cm/s
- Cmax [18]: 17000 nM
- half-life at 5 µM [19]: > 24 h
- efflux ratio at 1 h, 10 µM ([20]; MDCK): 0.8
- Cmax/dose (Mus musculus [21]): 11000 nM

Structure (SMILES): COc1ccc(S(=O)(=O)Nc2nc(-c3cccc([N+](=O)[O-])c3)c(CN3CCCCC3)s2)cc1OC
- Papp A→B at 1 h, 10 µM (MDR1 [1]): 0.72 ×10⁻⁶ cm/s
- IC50 [2]: 7.1 µM
- IC50 [3]: 11 µM
- AUC(0-t) [4]: 9.6 µM·h
- Papp B→A at 1 h, 10 µM (MDR1 [5]): 43 ×10⁻⁶ cm/s
- bioavailability [6]: 13%
- Tmax [7]: 0.5 h
- AUC(0-t) [8]: 4.8 µM·h
- Cmax [9]: 1900 nM
- half-life at 5 µM [10]: > 24 h
- half-life at 5 µM [11]: > 24 h
- AUC/dose (Mus musculus [12]): 130 nM·kg·h/mg
- AUC/dose (Mus musculus [13]): 190 nM·kg·h/mg
- half-life [14]: 0.7 h
- IC50 [15]: 20 µM
- half-life at 5 µM [16]: > 1.62 h
- Papp ([17]; mdck-ii, 1 h, 10 µM): 4.7 ×10⁻⁶ cm/s
- Cmax [18]: 1000 nM
- half-life at 5 µM [19]: > 24 h
- Ratio ([20]; mdck-ii, 1 h, 10 µM): 5.3
- Cmax/dose (Mus musculus [21]): 190 nM
